Screens as filed in PubChem BioAssay.
Shown are actives, neighbours in structure and some others; about 1.8% of the full set was active somewhere.
PHOSPHO1 block = PubChem AID 1565 | inhibition, % at 13.3 µM | recombinant PHOSPHO1, absorbance phosphatase assay | 1.1% of 290,000 active | Phosphoethanolamine/phosphocholine phosphatase (Homo sapiens), Q8TCT1; in the data active means inhibition above about 60%
Tb MetRS inh = T. brucei MetRS inhibitors, primary screen, biochemical, luminescence | methionyl-tRNA synthetase (Trypanosoma brucei brucei) | purified T. brucei MetRS, ATP depletion, Kinase-Glo luminescence | inhibition, % at 11.9 µM | 0.4% of 360,000 active | AID 624268, 2012;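 active means inhibition above a per-plate cutoff of the control wells' mean inhibition plus 3 SD, cut at about 5.5% in these data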;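 further: 0% = DMSO wells median and 100% = median of wells with control inhibitor compound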
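Material: T. brucei methionyl-tRNA synthetase, purified; reagent: substrates ATP, L-methionine and bulk Escherichia coli tRNA; dosing: 11.9 µM single point; timing: 15 min plus 2 h at 25 °C; detection: luminescence of leftover ATP; evaluation: % inhibition; control set: DMSO-only wells as low control; replicates: singlicate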
A3A deaminase = APOBEC3A ssDNA deaminase inhibitors, primary screen, selectivity assay for APOBEC3G inhibitor project, biochemical, FAM/TAMRA oligo cleavage fluorescence. DNA dC->dU-editing enzyme APOBEC-3A (Homo sapiens), P31941. recombinant A3A, FAM/TAMRA ssDNA deamination fluorescence. AID 493011, 2011. inhibition, % at 20 µM. 0.41% of 330,000 active;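 active means at least 40% inhibition at 20 µM here, with at most 30% in a related deaminase screen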;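 further: plate controls were A3A with DMSO for no effect and wells lacking A3A enzyme for full effect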
p-CIP stab down = p/CIP-EGFP fusion destabilizers, primary screen, fluorescence, F442A cells; 0.01% of 290,000 active; 16 h; decrease of EGFP signal, % at 10 µM;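 active means EGFP signal decrease of at least 30% at 10 µM or well 3 SD below plate mean, unless failing retest; inactive means the rest, including hits failing retest or dose response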
A3G deaminase = APOBEC3G DNA deaminase inhibitors, primary screen, biochemical, fluorescence, single-stranded DNA substrate, uHTS; inhibition, % at 20 µM; DNA dC->dU-editing enzyme APOBEC-3G (Homo sapiens), Q9HC16; AID 493012, 2011; recombinant A3G, ssDNA deamination FAM/TAMRA fluorescence; 0.28% of 330,000 active;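 active means inhibition of at least 40% at 20 µM, with no more than 30% in the related APOBEC3A deaminase screen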;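 further: plate controls were DMSO wells with A3G for no effect and wells lacking A3G enzyme for full effect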
TbMetRS confirm = T. brucei MetRS inhibitors, confirmation, biochemical, luminescence; inhibition, % at 11.9 µM; 93% of 1,400 active; T. brucei MetRS enzyme, luminescence (ATP depletion); shares compounds with Tb MetRS inh; in the data active means inhibition above about 7%
Jurkat tox = Jurkat T cell cytotoxicity, cytotoxicity control for T. brucei MetRS inhibitor project, luminescence, high throughput; shares compounds with Tb MetRS inh; Jurkat cells viability, ATP luminescence; inhibition, % at 8.3 µM; 12% of 1,400 active; in the data active means inhibition above about 15%;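 further: 0% = vehicle and 100% = reference inhibitor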
Tb MetRS inh FP = T. brucei MetRS inhibitors, orthogonal assay for T. brucei MetRS inhibitor project, biochemical, fluorescence polarization | shares compounds with Tb MetRS inh | purified T. brucei MetRS | inhibition, % at 11.9 µM | 44% of 1,400 active | AID 651607, 2012; in the data active means inhibition above about 17%;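 further: 0% = vehicle wells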
An asterisk follows results filed as active; . = no result shown.

SMILES	PHOSPHO1 block	Tb MetRS inh	A3A deaminase	p-CIP stab down	A3G deaminase	TbMetRS confirm	Jurkat tox	Tb MetRS inh FP
COc1ccc(OC)c(Nc2nc(-c3sc(NC(=O)C(C)(C)C)nc3C)cs2)c1	57	0	6	-6	-9	.	.	.
O=C1C(=O)c2cccnc2-c2ncccc21	.	15*	.	.	.	9.7*	97*	7
OC(c1ccc(Cl)c(Cl)c1)c1ncc(-c2ccc(Cl)cc2)[nH]1 (stereo not given)	.	51*	.	.	.	86*	-2	66*
Cc1cc(NC(=O)COC(=O)CCCOc2ccc(Cl)cc2C)no1	-1	6.5*	1	-2	-2	11*	-1	8
Clc1ccc2[nH]c3c(c2c1)CCc1cn[nH]c1-3	56	32*	-13	4	4	28*	5	100*
O=C(Nc1ccc(F)cc1)Nc1ccc(N2CCCC2)c(S(=O)(=O)Nc2ccccc2Cl)c1	-8	11*	-1	1	1	27*	67*	44*
O=c1[nH]nc(Cc2ccc(Cl)cc2Cl)c2ccccc12	13	8.2*	0	-7	1	39*	5	20*
Cc1ccc(S(=O)(=O)N2[C@H](CC(=O)c3ccc(Cl)c(Cl)c3)OC[C@@H]2C(C)C)cc1	.	-1	.	.	.	.	.	.
CC1CCN(S(=O)(=O)c2ccc(C(=O)Nc3nnc(C4=COCCO4)o3)cc2)CC1	3	0	0	1	-3	.	.	.
Nc1nc(Nc2ccccc2)nc2ccccc12	10	19*	4	2	3	31*	20*	18*
CCOc1ccc(CN(C(=O)c2ccccn2)c2ccc(OC)c(Cl)c2)cc1	-148	0	0	-4	-8	.	.	.
Cc1ccc(N2CC(NC(=O)C(=O)c3c(C)[nH]c4ccccc34)CC2=O)cc1C (stereo not given)	.	0	1	.	-3	.	.	.
O=C(c1ccc(-c2cccc(C(F)(F)F)c2)o1)N1CCCC(C(F)(F)F)C1 (stereo not given)	.	0	-4	.	-2	.	.	.
CCN(CC)c1ccc(/C=c2\sc3nnc(-c4ccccc4Cl)n3c2=O)cc1	41	-2	-3	6	4	.	.	.
CCOC(=O)C1CCCN(C(=O)c2cccc(C(F)(F)F)c2)CC1 (stereo not given)	.	0	.	.	.	.	.	.
CC(C)Cc1ccc(CN2CCC(n3nccc3NC(=O)C3CCCC3)CC2)cc1	9	0	-1	7	-5	.	.	.
CC(=O)c1cccc(-c2ccnc3c2CC(C(=O)Nc2ccc(Cl)cc2)O3)c1 (stereo not given)	.	19*	.	.	.	46*	21*	22*
CC(C)Cn1ccc(=O)n(CC(C)C)c1=O	-8	-1	3	-19	4	.	.	.
C[C@H](CO)N1C[C@H](C)[C@@H](CN(C)S(=O)(=O)c2cccs2)Oc2c(NC(=O)Nc3ccccc3)cccc2C1=O	.	20*	-1	.	-1	53*	-4	25*
COc1ccc(N2CCC(CNC(=O)Nc3ccc(Cl)cc3)C2)cc1 (stereo not given)	-28	14*	1	-3	4	29*	11	25*
O=C(NCCCCc1ccccc1)Nc1cccc(F)c1	36	11*	0	-15	-3	44*	-2	35*
COc1ccc2oc(C(=O)OCC(=O)N3CCN(S(=O)(=O)c4ccc(C)cc4)CC3)c(C)c2c1	24	0	6	23	-3	.	.	.
Nc1ncnc2nc(SCc3ccc(Cl)cc3Cl)[nH]c12	-4	12*	4	-8	-1	32*	15*	12
O=C(Nc1cccc(S(=O)(=O)N2CCOCC2)c1)c1ccc(Cl)c([N+](=O)[O-])c1	58	7.7*	0	1	-4	19*	21*	15
CN(Cc1cc(Cl)cc(Cl)c1)[C@H]1C[C@H]2c3[nH]c4ccccc4c3CCN2C(=O)[C@H]1CO	.	62*	.	.	.	106*	-3	86*
SMILES	PHOSPHO1 block	Tb MetRS inh	A3A deaminase	p-CIP stab down	A3G deaminase	TbMetRS confirm	Jurkat tox	Tb MetRS inh FP
Brc1ccc(-c2ccc(/C=N/Nc3nc4ccccc4[nH]3)o2)cc1	14	11*	3	0	0	7.9*	12	20*
Cc1ccc(C(=O)Nc2nn(C)c3cccc(F)c23)cc1	6	-1	-4	4	-6	.	.	.
S=C(NCc1cccnc1)Nc1cc(Cl)cc(Cl)c1	34	24*	-3	-6	-11	52*	5	30*
Cc1noc(C)c1S(=O)(=O)NC(=O)C1(C)CCN1C(=O)c1ccc(C2CCCCC2)cc1 (stereo not given)	.	0	.	.	.	.	.	.
O=[N+]([O-])c1ccc(N/N=C/c2c[nH]c3ccccc23)cc1	9	7.5*	-1	-108	-4	12*	21*	55*
Cc1[nH]n(-c2ccccc2)c(=O)c1C(c1ccc(O)c([N+](=O)[O-])c1)c1c(C)[nH]n(-c2ccccc2)c1=O	.	13*	-2	.	-2	1	1	2
CC1(C)CN(C2CCCCC2)C(=O)[C@H]1CC(=O)Nc1ccc(Br)cc1	.	0	.	.	.	.	.	.
COc1ccc(CCNC(=O)C2CCCN(S(=O)(=O)c3cc(C)ccc3OC)C2)cc1OC (stereo not given)	-98	0	-2	-4	-5	.	.	.
Cc1nc(Nc2ccccc2)[nH]c(=O)c1CCC(C)C	18	7.5*	-3	-2	-4	52*	9	24*
Cc1ccc(NC(=O)c2ccc(CSc3nccc(C)n3)cc2)cc1	9	0	-1	6	-2	.	.	.
O=C(NNS(=O)(=O)c1ccccc1[N+](=O)[O-])c1cccnc1	24	-1	-2	-4	-4	.	.	.
CC(=O)Oc1ccc2c(=O)c(/C=N/c3cc(=O)[nH]c(=S)[nH]3)coc2c1	15	8.0*	8	-8	2	13*	3	3
CC(C)COC(=O)N(C)C[C@@H]1OCc2cnnn2CCCC(=O)N([C@H](C)CO)C[C@@H]1C	.	-1	.	.	.	.	.	.
CN/N=C(\Cc1nc2ccccc2[nH]1)c1ccc([N+](=O)[O-])cc1	5	4	.	15	.	.	.	.
